Experiment [1] can be described thus: Inhibition of diphenolase activity of banana tyrosinase using catechol as substrate by spectrophotometry. Set-up: species or system Musa acuminata. The essentials:
(§1)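 Tyrosinase (PPO) extracted from banana, then purified on a Sepharose 4B-L-tyrosine-p-aminobenzoic acid affinity column; all purification steps at 25 °C. Activity measured with catechol as substrate by following the absorbance increase at 420 nm. Residual activity was followed over a range of inhibitor concentrations, and progress curves were compared with uninhibited enzyme activity.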

Experiment [2] can be described thus: Competitive inhibition of diphenolase activity of banana tyrosinase using catechol as substrate by Lineweaver-Burk double reciprocal plot analysis. The arrangement: species or system Musa acuminata. Summed up: as §1
In experiment [3] the test system is Musa acuminata. As to the kind of experiment: Inhibition of diphenolase activity of banana tyrosinase using catechol as substrate at 50 uM by spectrophotometry. The essentials: as §1
The test system of experiment [4] is Musa acuminata. In words: Activation of diphenolase activity of banana tyrosinase using catechol as substrate at 50 uM by spectrophotometry. The essentials:
as §1

Active and inactive are the calls of the source. The calls are words filed in the database; no cut-off is given here.

`COc1ccc(C(=O)/C=C/c2ccc(NC(=O)Nc3ccc(C)cc3)cc2)cc1` yielded an IC50 in experiment [1] of 289 nM. For the same compound, the Ki in experiment [2] was determined as 22 nM.

As to `COc1cccc(NC(=O)Nc2ccc(/C=C/C(=O)c3ccccc3)cc2)c1`, the IC50 in experiment [1] was found to be 244 nM. In experiment [2], the inhibition constant Ki amounted to 240 nM.

Consider `O=C(Nc1ccccc1)Nc1ccc(C(=O)/C=C/c2ccc(Cl)cc2)cc1`, for which the inhibition result in experiment [3] was “inactive”. Further, the outcome in experiment [4] was Active.

In turn, `Cc1ccc(NC(=O)Nc2ccc(/C=C/C(=O)c3ccc(C)cc3)cc2)cc1` displayed an IC50 in experiment [1] of 134 nM. For the same compound, the Ki in experiment [2] came out at 67 nM.

As for `O=C(Nc1ccc(F)cc1)Nc1ccc(/C=C/C(=O)c2ccc(Cl)cc2)cc1`, inhibition in experiment [1] was half-maximal at 133 nM (IC50). Also, the Ki in experiment [2] came out at 117 nM.

In the case of `O=C(/C=C/c1ccc(Cl)cc1)c1ccc(NC(=S)Nc2ccccc2)cc1`, the inhibition result in experiment [3] was “inactive”. For the same compound, the result in experiment [4] was Active.

`Cc1ccc(C(=O)/C=C/c2ccc(NC(=O)Nc3ccc(F)cc3)cc2)cc1` displayed a 50% inhibitory concentration (IC50) in experiment [1] of 217 nM. The compound also showed a Ki in experiment [2] of 59 nM.

With `COc1ccc(/C=C/C(=O)c2ccc(NC(=O)Nc3ccccc3)cc2)cc1`, the inhibition result in experiment [3] was “inactive”. The result in experiment [4] was Active.

`Cc1ccc(NC(=S)Nc2ccc(C(=O)/C=C/c3ccc(Cl)cc3)cc2)cc1`: the inhibition result in experiment [3] is “inactive”. Also, the result in experiment [4] was Active.

In experiment [1], `Cc1ccc(NC(=O)Nc2ccc(/C=C/C(=O)c3ccc(Cl)cc3)cc2)cc1` returned an IC50 of 238 nM. Further, the Ki in experiment [2] was 129 nM.

As to `Cc1ccc(NC(=O)Nc2ccc(C(=O)/C=C/c3ccc(Cl)cc3)cc2)cc1`, in experiment [3], the inhibition result was “inactive”. Moreover, the outcome in experiment [4] was Active.

For the compound `COc1ccc(/C=C/C(=O)c2ccc(NC(=S)Nc3ccccc3)cc2)cc1`, in experiment [3], the inhibition entry is “inactive”. In addition, in experiment [4], the outcome was Active.

As to `COc1ccc(/C=C/C(=O)c2ccc(NC(=S)Nc3ccc(C)cc3)cc2)cc1`, the inhibition entry in experiment [3] is “inactive”. In experiment [4], the outcome was Active.

Consider `Cc1ccc(NC(=O)Nc2ccc(C(=O)/C=C/c3ccc(Br)cc3)cc2)cc1`, for which the inhibition entry in experiment [3] is “inactive”. The result in experiment [4] was Active.

With `Cc1ccc(/C=C/C(=O)c2ccc(NC(=O)Nc3ccc(C)cc3)cc2)cc1`, in experiment [3], the inhibition entry is “inactive”. Further, the outcome in experiment [4] was Active.

As to `O=C(Nc1ccccc1)Nc1ccc(C(=O)/C=C/c2ccc(Br)cc2)cc1`, in experiment [3], the inhibition result was “inactive”. In addition, the outcome in experiment [4] was Active.

Compound `O=C(Nc1ccccc1)Nc1ccc(/C=C/C(=O)c2ccccc2)cc1` yielded a concentration for half-maximal inhibition (IC50) in experiment [1] of 172 nM. This compound also returned an inhibition constant (Ki) in experiment [2] of 37 nM.

For `COc1ccc(/C=C/C(=O)c2ccc(NC(=O)Nc3ccc(C)cc3)cc2)cc1`, the inhibition entry in experiment [3] is “inactive”. The outcome in experiment [4] was Active.

In the case of `COc1cccc(NC(=O)Nc2ccc(/C=C/C(=O)c3ccc(Cl)cc3)cc2)c1`, in experiment [1], the IC50 was 152 nM. Further, the Ki in experiment [2] was 59 nM.

Turning to `O=C(Nc1ccc(F)cc1)Nc1ccc(/C=C/C(=O)c2ccccc2)cc1`, inhibition in experiment [1] was half-maximal at 177 nM (IC50). The same compound had an inhibition constant Ki in experiment [2] of 125 nM.

`Cc1ccc(NC(=O)Nc2ccc(/C=C/C(=O)c3ccccc3)cc2)cc1` gave an IC50 in experiment [1] of 241 nM. In addition, the affinity in experiment [2], expressed as Ki, was 57 nM.

For the compound `Cc1ccc(/C=C/C(=O)c2ccc(NC(=O)Nc3ccccc3)cc2)cc1`, the inhibition entry in experiment [3] was “inactive”. Moreover, the result in experiment [4] was Active.

One may read the IC50 as the concentration needed to halve the response being measured. A high value points to a need for much substance. By Ki is commonly meant the equilibrium dissociation constant of an inhibitor or competing ligand from its target. A low value points to a stronger hold on the target.

These data come from ChEMBL document CHEMBL1921736, “Evaluation of new chalcone derivatives as polyphenol oxidase inhibitors” (Bioorg Med Chem Lett, 2011).
